# 5HT1E ag: 5-HT1E receptor agonists, primary screen, cell-based, HTS | CHO 5-HT1E Ga15 NFAT-bla reporter, FRET; 0% DMSO wells, 100% control agonist wells | activation, % at 6 µM | 0.69% of 65,000 active | AID 574, 2007 | 5-hydroxytryptamine receptor 1E (Homo sapiens), P28566;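 active = activation above a set limit, the screen-wide mean activation plus 3 SD, cut at about 8.5% in these data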
# S1P1 ag-PAM: S1P1 agonists and agonism potentiators, primary screen, cell-based, primary and confirmation screens, CRE-bla reporter. 0.57% of 56,000 active. Sphingosine 1-phosphate receptor 1 (Homo sapiens), P21453. S1P1 CRE-bla cells, forskolin, beta-lactamase FRET, potentiator mode; S1P1 agonist co-added at EC20, 2 nM; 100% = saturating reference agonist, 0% = basal. activation, % at 9.5 µM;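 active = activation above a cutoff set at the mean activation of all tested compounds plus 3 SD, cut at about 54% in these data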;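 also: forskolin at 4 µM as EC80 and the EC20 agonist is SEW2871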
# Target sequence (P21453 whole entry, looked up): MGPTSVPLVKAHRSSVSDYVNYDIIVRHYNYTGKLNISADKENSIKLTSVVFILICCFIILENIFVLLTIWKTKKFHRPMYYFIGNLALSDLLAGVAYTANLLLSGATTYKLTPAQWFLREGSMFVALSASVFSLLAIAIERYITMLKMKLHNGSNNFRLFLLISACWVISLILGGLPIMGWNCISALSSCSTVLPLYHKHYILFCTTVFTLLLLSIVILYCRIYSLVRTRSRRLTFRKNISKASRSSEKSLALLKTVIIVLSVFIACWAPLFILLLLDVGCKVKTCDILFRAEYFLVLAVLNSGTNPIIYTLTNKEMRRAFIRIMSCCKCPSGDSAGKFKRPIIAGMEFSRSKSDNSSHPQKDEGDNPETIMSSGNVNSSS
# HTR1A agonist: human 5-HT1a receptor agonists, primary screen, cell-based, CHO, Ga15 NFAT-bla reporter. 0.56% of 65,000 active. 5-hydroxytryptamine receptor 1A (Homo sapiens), P08908. activation, % at 10 µM. CHO 5-HT1a Ga15 NFAT-bla reporter, FRET ratio; 0% basal, 100% maximal reference agonist. AID 567, 2006;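 active = activation above the screen-wide mean activation plus 3 SD, cut at about 19% in these data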
# 5HT1a antag: human 5-HT1a receptor antagonists, primary screen, cell-based, CHO, Ga15 NFAT-bla reporter. 5-hydroxytryptamine receptor 1A (Homo sapiens), P08908. CHO 5-HT1a Ga15 NFAT-bla reporter, antagonist mode. inhibition, % at 10 µM. 0.68% of 62,000 active;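 active = inhibition above the mean of all tested compounds plus 3 SD, cut at about 43% in these data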;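 also: receptor stimulated by 5-CT agonist at 100 nM near EC80; beta-lactamase reporter measured by ratiometric fluorescence of a cleavable substrate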
# S1P3 ag: human S1P3 receptor agonists, primary screen, cell-based, primary and confirmation, NFAT-BLA reporter; activation, % at 4.5 µM; AID 373, 2006; Sphingosine 1-phosphate receptor 3 (Homo sapiens), Q99500; 0.1% of 60,000 active; S1P3 NFAT-BLA reporter cells, agonism, FRET ratio; relative to 1 µM S1P, basal subtracted;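 active = activation above the screen-wide mean plus 3 SD, cut at about 4.5% in these data, passing the limit was not always enough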
#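 Material: Human S1P3 NFAT-BLA reporter CHO cells | Incubation: Overnight plating, 4 h compound 37 °C, 2 h substrate RT | Signal: FRET β-lactamase substrate fluorescence, excitation 405 nm, 460/535 nm emission ratio, background-subtracted | Compound: 4.5 µM final, single dose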
# HTR1E antagonist: 5-HT1E receptor antagonists, primary screen, cell-based, HTS. inhibition, % at 6 µM. 5-hydroxytryptamine receptor 1E (Homo sapiens), P28566. CHO 5-HT1E Ga15 NFAT-bla reporter, FRET, antagonist. 0.99% of 65,000 active;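 active = inhibition above a set limit, the mean inhibition across every tested compound plus 3 SD, cut at about 29% in these data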;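 also: signal is the 460 over 535 nm emission ratio of beta-lactamase substrate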
# A number is an active result; – = inactive; · = no result shown. Hits are enriched below; roughly 2.9% of the tested compounds scored in any of these assays.
SMILES,5HT1E ag,S1P1 ag-PAM,HTR1A agonist,5HT1a antag,S1P3 ag,HTR1E antagonist
Cc1cc(C(=O)CSc2nnc(-c3ccco3)o2)c(C)n1-c1ccc2c(c1)OCCO2,–,62,–,–,–,–
COc1ccc(Cl)cc1N(CC(=O)Nc1ccccc1SC)S(C)(=O)=O,–,–,–,–,–,–
Cc1cc(C(=O)CSc2nnc(-c3ccccc3)n2C)c(C)n1C,–,–,–,–,–,–
CCCCn1nnnc1SCC(=O)Nc1cccc(C)n1,–,–,–,–,–,–
CC1(C)CC2(CCO1)CNC(=O)O2 (stereo unspecified),–,–,–,–,–,–
CCn1c2ccccc2c2nc3cc(OC)c(OC)cc3nc21,–,–,–,–,–,45
COC(=O)CSc1ncnc2c1sc1nc(-c3ccco3)c3c(c12)CC(C)(C)OC3,–,–,–,·,–,–
Cc1oc2cc(O)cc(O)c2c(=O)c1-c1ccc2c(c1)OCCCO2,–,93,–,–,–,–
CCCN1c2cccc3cccc(c23)S1(=O)=O,–,·,–,–,·,–
O=C(CSc1ncnc2c1nnn2-c1ccc(F)cc1)N1CCN(c2ccccc2)CC1,–,·,–,–,·,–
COc1ccc(CNC(C)C2COc3ccccc3O2)c(OC)c1 (stereo unspecified),13,–,–,–,–,–
CC(=O)c1sc(NC(=O)C2(F)C(F)(F)C(F)(F)C(F)(F)C(F)(F)C2(F)F)nc1C,–,111.0,–,65.0,–,–
O=C(OCn1nnc2ccccc2c1=O)C1COc2ccccc2O1 (stereo unspecified),–,–,–,–,–,–
CCOCCN1CCN(c2c(C)c(C)nc3cc(-c4cc(OC)cc(OC)c4)nn23)CC1,–,·,–,–,·,40
COC(=O)C(O)(CC(=O)Nc1cccc(SC)c1)C(F)(F)F (stereo unspecified),–,–,–,–,–,–
CCOC(=O)C1CCN(C(=O)COc2ccc(S(=O)(=O)NC(C)C)cc2Cl)CC1,–,–,48,–,–,–
CCOC(=O)c1[nH]c(C)c(/C(O)=C2\C(=O)C(=O)N(CCCN(C)C)C2c2cccnc2)c1C (stereo unspecified),–,–,–,–,–,–
O=C(O)c1ccc2cccc(Cl)c2c1O,–,–,–,52,–,–
O=S(=O)(c1ccc(Oc2ccc(Br)cc2)cc1)N1CCOCC1,–,–,–,–,–,–
CCn1c(=O)cc(SCC(=O)NCCCN2CCN(c3ccc(F)cc3)CC2)c2ccccc21,–,·,–,46.6,·,–
Cc1cc(C(=O)CSc2nnc(-c3cccnc3)n2-c2ccccc2F)c(C)n1C,–,101,–,–,–,–
Cc1ccc(Oc2ccc(S(=O)(=O)N3CCOCC3)cc2C(N)=O)c(-n2nc3ccccc3n2)c1,–,–,–,–,–,39
COc1cc2c(cc1OC)-c1cc(N3CCCc4ccccc43)nc(=O)n1CC2,–,–,–,–,–,64
Cc1cc(C)cc(-n2nnc(C(=O)NCc3ccccc3Cl)c2N)c1,–,–,–,–,–,–
Cn1c(=O)cc(SCC(=O)NCCCN2CCOCC2)c2ccccc21,–,–,–,–,–,–
SMILES,5HT1E ag,S1P1 ag-PAM,HTR1A agonist,5HT1a antag,S1P3 ag,HTR1E antagonist
CC(=O)Nc1ccc(S(=O)(=O)N2CCSC2c2ccccc2Cl)cc1 (stereo unspecified),–,–,–,–,–,35
Cc1nc2nc(C)c(CCC(=O)NCc3ccc4c(c3)OCO4)c(C)n2n1,–,–,–,–,–,–
O=C(Nc1cccc(F)c1)c1c(F)c(F)c(F)c(F)c1F,–,–,–,–,–,–
O=C(CCn1nnc2ccccc21)Nc1nnc(Cc2ccc(F)cc2)s1,13,–,–,–,–,–
Cc1nc(NCc2ccco2)c(C#N)c2c1COC(C)(C)C2,–,–,–,–,–,–
Cc1onc(-c2ccccc2Cl)c1C(=O)N1CCN(c2ccccc2)CC1,–,–,–,–,–,–
O=C(NCCN1CCCCCC1)c1ccc(N2CCCC2=O)cc1,–,–,–,–,–,–
CCOC(=O)c1oc2cc(O)c(CC)cc2c(=O)c1-c1ccc2c(c1)OCCO2,–,–,–,–,–,–
CC(C)OC(=O)CSc1nnc(-c2cccnc2)n1Cc1ccccc1,–,–,–,–,–,–
O=C(CCN1C(=O)COc2ccccc21)NCCN1CCN(c2cccc(Cl)c2)CC1,9.6,–,–,–,–,–
CCN(CCCc1ccccc1)CCCc1ccccc1,30.8,–,–,·,–,–
CCCCOc1cccc(C(=O)Nc2ccc(N3CCN(CC)CC3)cc2)c1,–,–,–,–,–,–
Cc1cccc(C(=O)NCCN2CCN(c3ccccc3)CC2)c1,–,–,52,–,–,–
COC(=O)CSc1nnc([C@H](CC(C)C)NC(=O)OC(C)(C)C)o1,–,–,–,–,–,–
Cc1ccc(C2c3c(oc4ccccc4c3=O)C(=O)N2c2nnc(C(C)C)s2)o1 (stereo unspecified),–,–,–,–,–,32
O=C(CC1Oc2ccccc2NC1=O)NCCc1ccccc1 (stereo unspecified),–,–,49,–,–,–
CCC1CCCCN1C(=O)CSc1nnc(-c2cccs2)o1 (stereo unspecified),–,–,28,–,–,–
Cc1c(/C=N/n2cnnc2)c2ccccc2n1CCOc1ccccc1,–,–,–,–,–,34
COc1ccc(CC(=O)Nc2cccc(-c3nnc(-c4ccccc4)o3)c2)cc1OC,–,–,–,–,–,–
CCOC(=O)Cc1csc(NC(=O)C2CCCN(S(=O)(=O)c3cnc[nH]3)C2)n1 (stereo unspecified),–,–,–,–,–,–
COc1ccc2sc(N3C(=O)C4CC=C(C)CC4C3=O)nc2c1 (stereo unspecified),–,–,–,–,–,–
CC1=C(C(=O)OCC(C)C)C(c2cccc(F)c2)N2C(=O)C(C)SC2=N1 (stereo unspecified),14,–,–,–,–,–
Cc1ccc(-c2cnc(N)n2C)cc1C,38,–,–,–,–,–
COC(=O)c1cc(-c2c(C)oc3cc(OC)ccc3c2=O)c(C)o1,–,–,–,–,–,–
Cc1nn(CCc2nc(-c3ccco3)cs2)c2[nH]c(=O)cc(C(F)(F)F)c12,–,–,–,–,–,–

# Screens from PubChem BioAssay.
